# Most compounds without a hit are left out; they make up all but 2.2% or so of the library.
# eIF4E 4G PPI – inhibitors of eIF4E and eIF4G interaction in translation initiation. AID 782. P63073+Q04637. inhibition, % at 21.7 µM. TR-FRET eIF4E-eIF4GI(517-606) binding, 2 h. 220,000 compounds, 0.37% hits;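 active means inhibition above about 30%, limit read from the data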;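 further: 0% = full FRET control wells and 100% = background wells lacking eIF4GI fragment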
# 14-3-3 Bad PPI – disrupts binding of bovine 14-3-3 zeta to phospho-Bad peptide | P63103 | TR-FRET 14-3-3zeta/Dy647-pBad peptide displacement, 1 h | inhibition, % at 21.7 µM | 220,000 compounds, 0.71% hits;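 active means inhibition above about 70%, limit read from the data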;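 further: 0% = full 14-3-3 plus peptide FRET controls and 100% = background without 14-3-3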
# p97 inhibitor – inhibitors of human p97 ATPase. AID 1481. recombinant p97 ATPase, Kinase-Glo ATP luminescence, 3 h. P55072. 220,000 compounds, 0.42% hits. inhibition, % at 8 µM; in the data active means inhibition above about 15%;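 further: 0% = DMSO vehicle and 100% = wells lacking enzyme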
# Hck Nef HTS – inhibitors of human Hck kinase activated by Nef. P08631. Recombinant Hck-YEEI plus Nef, Z-Lyte FRET kinase assay. inhibition, % at 20 µM. 220,000 compounds, 0.68% hits. AID 463187;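 active means Hck-Nef kinase inhibition above about 50%, limit read from the data; inactive means inhibition below that limit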;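 further: 0% = DMSO with Hck plus Nef and 100% = Hck alone without Nef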
# Target sequence (P08631 whole entry, looked up): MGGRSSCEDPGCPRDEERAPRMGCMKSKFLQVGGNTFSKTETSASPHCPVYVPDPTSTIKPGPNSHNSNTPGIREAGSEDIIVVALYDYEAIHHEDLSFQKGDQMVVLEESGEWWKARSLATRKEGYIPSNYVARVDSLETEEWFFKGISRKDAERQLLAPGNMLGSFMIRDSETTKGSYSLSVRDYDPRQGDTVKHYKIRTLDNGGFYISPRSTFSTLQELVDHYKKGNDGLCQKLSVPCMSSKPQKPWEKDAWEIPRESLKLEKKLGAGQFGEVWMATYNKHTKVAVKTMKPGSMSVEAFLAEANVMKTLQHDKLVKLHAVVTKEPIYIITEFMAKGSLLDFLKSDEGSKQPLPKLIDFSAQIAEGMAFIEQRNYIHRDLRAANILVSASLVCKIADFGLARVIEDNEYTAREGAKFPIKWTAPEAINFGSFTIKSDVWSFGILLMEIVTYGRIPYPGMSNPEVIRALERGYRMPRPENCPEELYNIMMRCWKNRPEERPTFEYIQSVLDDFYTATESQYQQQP
# PERK inhibitor – blocks human PERK kinase; Q9NZJ5; CHO PERK-DD fusion, SEAP luminescence translation reporter; inhibition, % at 5.6 µM; 220,000 compounds, 0.17% hits;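 active means inhibition above the mean inhibition of all tested compounds plus 3 SD, set separately per screening campaign, cut at about 2.9% in these data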;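 further: PERK kinase domain activated by AP20187 dimerizer at 100 nM; 0% = DMSO with dimerizer and 100% = rapamycin at 8.4 µM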
# Calb biofilm kill – mixtures killing C. albicans biofilm; AID 1242; inhibition, % at 7.6 µM; 120,000 compounds, 0.02% hits; C. albicans biofilm persisters + clotrimazole, fluorescence viability; primary screen in compound mixtures of four per well;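 further: compounds exposed to preformed 24 h biofilms for 48 h; 0% = untreated biofilm control and 100% = clotrimazole plus chlorhexidine kill blank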
#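 Assay system: C. albicans biofilms / Medium: RPMI/MOPS medium, pH 7.0 / Schedule: biofilm formation 24 h, compound exposure 48 h, 37 °C / Measured by: Alamar Blue fluorescence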
# Hck-Nef confirm – confirmation of Hck-Nef kinase inhibitors. shares compounds with Hck Nef HTS. Recombinant Hck-YEEI:Nef, Z-Lyte FRET kinase assay. calls only at 10 µM. 1,300 compounds, 28% hits;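 active means average inhibition of at least 50%, with Z-scores no higher than 3 in both the phospho-tyrosine peptide and fluorescence counterscreens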
# Active calls of the source: *; i = inactive; / = not tested or not shown; + = active, no number.
SMILES,eIF4E 4G PPI,14-3-3 Bad PPI,p97 inhibitor,Hck Nef HTS,PERK inhibitor,Calb biofilm kill,Hck-Nef confirm
O=C(O)COc1ccccc1/C=N/NC(=O)CN1CCN(S(=O)(=O)c2ccc(Br)cc2)CC1,4,1,10,2,1,1,/
Cc1ccc(S(=O)(=O)c2cc3ccccc3nc2N)cc1,3,-14,4,18,0,12,/
O=C(O)c1cc(-c2ccc(Cl)cc2)n(-c2ccccc2)n1,-4,-6,6,26,1,7,/
O=C(N/N=C/c1ccc(O)cc1)Nc1cccc2nsnc12,1,0,5,53*,0,7,i
CC(Sc1nnc2ccccn12)C(N)=O (stereo not drawn),2,-5,7,14,1,-3,/
O=C(O)c1ncc(Cl)c(Cl)c1Cl,-2,0,7,18,2,26,/
CCCc1nc2cc(CC(=O)OC)ccc2o1,5,11,2,0,3.1*,/,/
COc1ccccc1N=C1SCC(=O)N1Cc1ccco1,-2,-1,5,15,1,8,/
CCCCCN1CN(S(=O)(=O)c2cccs2)c2nc3ccccc3nc21,2,4,3,15,-1,-5,/
c1cc(CNCC2CCCO2)ccn1 (stereo not drawn),5,-14,9,26,1,18,/
Cc1nc2ccc(NC(=O)c3cc(S(=O)(=O)N(C)c4ccccc4)ccc3Cl)cc2s1,-1,42,0,52*,-1,9,+
CCc1cc(=O)oc2cc3occ(-c4ccc(OC)c(F)c4)c3cc12,19,94*,-1,58*,1,0,i
O=C(O)c1cc(-c2ccccc2)on1,-3,9,-4,-11,0,/,/
Cc1ccc(-c2nc(-c3cccnc3)sc2CC(=O)O)cc1,-6,-1,5,19,0,5,/
CCCCOc1nc2ccccc2nc1C(C#N)S(=O)(=O)c1ccccc1 (stereo not drawn),4,72*,6,2,0,/,/
O=C(O)c1cc(-c2ccco2)nn1-c1cccc(Cl)c1,29,67,-2,52*,0,19,i
FC(F)(F)c1nnc2c(Sc3ccccc3)nc3ccccc3n12,6,1,8,1,1,/,/
COc1cc(NC(=O)c2cccs2)c(C(=O)OCC(=O)NC(=O)NCc2ccccc2)cc1OC,-31,46,-4,68*,-1,/,i
C[C@@H](C(=O)OCn1nnc2ccccc2c1=O)N1C(=O)C2CCCCC2C1=O (stereo partly drawn),-4,-4,-1,27,0,17,/
O=C1COc2ccc(-c3csc(NCCc4ccccc4)n3)cc2N1,0,2,1,128*,0,13,+
COc1ccc(NC(=O)c2cc(C)n(Cc3cccs3)c2C)cc1,0,-11,11,5,0,14,/
O=C(CCN1CCOCC1)NNC(=S)NC(=O)c1ccc(Br)cc1,0,-12,2,10,0,10,/
O=C(c1ccccc1Sc1c(Cl)cccc1[N+](=O)[O-])N1CCOCC1,1,-2,6,7,0,11,/
Cc1ccc(Cn2c(=O)sc3ccccc3c2=O)cc1,6,-3,2,2,0,/,/
Cc1ccc(O)c(N=Cc2cc(Cc3ccccc3)cc([N+](=O)[O-])c2O)c1,9,36,0,62*,0,13,i
SMILES,eIF4E 4G PPI,14-3-3 Bad PPI,p97 inhibitor,Hck Nef HTS,PERK inhibitor,Calb biofilm kill,Hck-Nef confirm
Cc1cccn2c(=O)c3cc(C(=O)NCc4ccco4)c(=N)n(CCOCCO)c3nc12,-7,-9,10,75*,1,/,i
Cc1cc2nc(-c3ccc(SCc4ccc(C(=O)O)cc4)nc3)[nH]c2cc1C,-1,-8,1,74*,0,8,+
Cc1ccc(C2(CCNC(C)c3cccs3)CCOC(C(C)C)C2)cc1 (stereo not drawn),-8,-10,-3,-8,0,41*,/
COC(=O)c1ccccc1NC(=O)c1ccc2c(c1)C(=O)N(Cc1ccco1)C2=O,/,/,-3,58*,1,/,i
O=C(CSc1nc(-c2ccccc2)nc2c1Cc1ccccc1O2)Nc1ccccc1,3,0,1,4,1,/,/
CCCCCCCC#Cc1ccccc1/C=N/S(=O)c1ccc(C)cc1 (stereo not drawn),10,28,7,9,0,8,/
COc1ccc(Br)cc1CN1CCCC(C(=O)N2CCCCC2)C1 (stereo not drawn),-9,73*,1,3,-1,/,/
C/C(Cc1ccccc1)=N\NC(=O)CNC(=O)c1ccc(Cl)cc1Cl,-3,2,-9,3,-1,9,/
O=C(COC(=O)c1ccc2c(c1)C(=O)N(c1cccc3ncccc13)C2=O)c1ccc(Cl)cc1,12,75*,3,37,2,12,/
COc1cc2c(cc1OC)CN(C(=S)Nc1c(C)cccc1C)CC2,18,7,4,4,-1,5,/
COc1ccccc1/C=C/C=c1\sc2nc(=O)c(Cc3ccccc3)nn2c1=O,18,3,4,81*,-1,4,+
Nc1[nH]nc2nc(N3CCOCC3)nc(-c3ccccc3)c12,-6,0,2,67*,0,/,+
COc1cccc(CC(=O)NNC(=O)c2c(-c3ccccc3)noc2C)c1,7,0,2,4,1,14,/
CCN(CC)S(=O)(=O)c1ccc(OC)c(NC(=O)COc2ccccc2[N+](=O)[O-])c1,-4,-5,6,53*,1,10,i
O=C1SC(SCc2ccccc2Cl)=N/C1=C\c1ccc(C(=O)O)cc1,9,18,0,63*,1,17,i
O=C1C(Cc2ccc(O)cc2)NC(=S)N1c1ccccc1 (stereo not drawn),5,-13,7,1,3.0*,/,/
C=CCNC(=O)c1c(N)n(-c2cccc(S(N)(=O)=O)c2)c2nc3ccccc3nc12,2,1,5,58*,0,/,i
N#Cc1c(-c2ccccc2Cl)c2c([nH]c1=O)-c1ccccc1OC2,4,2,8,146*,1,15,i
CCC(C)N1CC(O)=C(c2nc3ccccc3[nH]2)C1=N (stereo not drawn),3,7,-4,58*,-1,/,+
CC(=O)Nc1ccc(S(=O)(=O)NCC(=O)OCC(=O)N2CCN(c3ccccc3)CC2)cc1,-2,15,3,6,1,-11,/
N#CCCn1cc(/C=N/NC(N)=S)c(-c2ccc(-c3ccccc3)cc2)n1,-1,-19,11,43,0,7,/
Cc1ccc(-n2c(O)c(C=Nc3ccccc3-c3n[nH]c(=S)[nH]c3=O)c3ccccc3c2=O)c(C)c1,-3,-21,4,73*,2,13,+

# Screening data deposited in PubChem by several laboratories.
